ChEMBL document CHEMBL1144894, “Synthesis of 1-boraadamantaneamine derivatives with selective astrocyte vs C6 glioma antiproliferative activity. A novel class of anti-hepatitis C agents with potential to bind CD81” (2003)

How the values were obtained:
[1] = Antiproliferative effect was determined on CD81 enriched cell lines for binding and activation of the CD81 receptor; assay type: functional, Rattus norvegicus
Summary of the method: (§1)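 Primary rat pup astrocytes (CD81-enriched, 4-8 days postpartum) and C6 glioma (CD81-deficient) were run in parallel, seeded at 3 × 10³ and 10³ cells/well. Compounds at 0.1-10 µM were given in 2% FCS-BME (0.05% DMSO final) for 4 days at 37 °C, 5% CO₂. Cells were formaldehyde-fixed and cresyl violet-stained (pH 3.7), with A560 read-out. % survival is relative to untreated wells, from 3 experiments × 4 wells.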

[2] = Nonspecific cytotoxicity at the specified concentration; assay type: functional
Rattus norvegicus = species: Rattus norvegicus; experiment: Concentration showing a non-astrocyte selective antiproliferative effect was determined; assay type: functional; summary of the method: as §1
[3] = Tested for greatest astrocyte-selective antiproliferative character at concentration of 5 uM; assay type: functional
Summary of the method: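 Rat pup primary astrocytes (CD81-enriched, 4-8 days postpartum) and C6 glioma cells run in parallel, seeded at 3 × 10³ and 10³ per well. Incubated with compound for 4 days at 37 °C, 5% CO₂, final DMSO 0.05%. Fixed in formaldehyde, stained with cresyl violet, dye eluted in acetic acid, A560 read. % survival = treated/untreated ×100. Three experiments, four wells each.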

SMILES	Antiproliferative effect [1]	Cytotoxicity [2]	Concentration (Rattus norvegicus)	Cell survival [3]
COC(=O)[C@H](CC(C)C)[NH2+][B-]12CC3CC(CC(C3)C1)C2	10 µM	>10 µM		
COC(=O)[C@H](Cc1ccccc1)NC(=O)C12CC3CC(CC(C3)C1)C2	10 µM	>10 µM		
COC(=O)[C@H](Cc1ccccc1)[NH2+][B-]12CC3CC(CC(C3)C1)C2	10 µM	>10 µM		
C1C2CC3CC1CC(NC14CC5CC(CC(C5)C1)C4)(C2)C3			10 µM	
O=C(NC12CC3CC(CC(C3)C1)C2)C12CC3CC(CC(C3)C1)C2			10 µM	
O=C(O)[C@H](Cc1ccccc1)NC(=O)C12CC3CC(CC(C3)C1)C2	10 µM	>10 µM		82%
COC(=O)[C@H](CC(C)C)NC(=O)C12CC3CC(CC(C3)C1)C2			10 µM	
OCC[NH2+][B-]12CC3CC(CC(C3)C1)C2	10 µM	>10 µM		
COC(=O)[C@H](CS)[NH2+][B-]12CC3CC(CC(C3)C1)C2			10 µM	
C1C2CC3CC1C[B-]([NH2+]C14CC5CC(CC(C5)C1)C4)(C2)C3			10 µM	
CC(C)C[C@H](NC(=O)C12CC3CC(CC(C3)C1)C2)C(=O)O	10 µM	>10 µM		
